Experiments:
Assay type in all cases: functional
Conditions in all cases: read-out: GI
HL-60(TB) = test: Growth inhibition of human HL-60(TB) cells at 10 uM incubated for 48 hrs by sulforhodamine B assay relative to control
In short: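 NCI-60 one-dose screen: same culture, 48 h drug exposure and SRB read-out. Reported as percent growth relative to no-drug control and to time-zero cell number; 0–100 means growth inhibition, below 0 means lethality.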

K562 = test: Growth inhibition of human K562 cells at 10 uM incubated for 48 hrs by sulforhodamine B assay relative to control
In short: (§1)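 NCI-60 single-dose screen. Cells were grown in RPMI 1640 with 5% FBS and 2 mM L-glutamine and plated 24 h before drug addition. Compound was added at one concentration in DMSO-derived medium and incubated for 48 h at 37 °C in 5% CO2. Read-out was SRB protein stain at 515 nm. Result is percent growth versus the no-drug control and the time-zero cell count; values below 0 indicate lethality.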

SR = test: Growth inhibition of human SR cells at 10 uM incubated for 48 hrs by sulforhodamine B assay relative to control
In short: (§2)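 NCI one-dose screen. Cells grown in RPMI 1640 with 5% FBS and 2 mM L-glutamine, plated and incubated 24 h at 37 °C, 5% CO2. DMSO-dissolved drug added, then 48 h further incubation. Adherent cells fixed with cold TCA, suspension cells fixed after settling. Stained with 0.4% SRB, absorbance read at 515 nm. Reported as percent growth relative to no-drug control and time-zero cell number.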

EKVX = test: Growth inhibition of human EKVX cells at 10 uM incubated for 48 hrs by sulforhodamine B assay relative to control; in short: as §1
HOP-62 = test: Growth inhibition of human HOP-62 cells at 10 uM incubated for 48 hrs by sulforhodamine B assay relative to control; in short: as §1
NCI-H226 = test: Growth inhibition of human NCI-H226 cells at 10 uM incubated for 48 hrs by sulforhodamine B assay relative to control; in short: as §2
NCI-H460 = test: Growth inhibition of human NCI-H460 cells at 10 uM incubated for 48 hrs by sulforhodamine B assay relative to control; in short: as §2
NCI-H522 = test: Growth inhibition of human NCI-H522 cells at 10 uM incubated for 48 hrs by sulforhodamine B assay relative to control; in short: as §2
COLO 205 = test: Growth inhibition of human COLO 205 cells at 10 uM incubated for 48 hrs by sulforhodamine B assay relative to control; in short: as §1
KM12 = test: Growth inhibition of human KM12 cells at 10 uM incubated for 48 hrs by sulforhodamine B assay relative to control; in short: as §1
SF-268 = test: Growth inhibition of human SF-268 cells at 10 uM incubated for 48 hrs by sulforhodamine B assay relative to control; in short: as §2
SF-295 = test: Growth inhibition of human SF-295 cells at 10 uM incubated for 48 hrs by sulforhodamine B assay relative to control; in short: as §2
SF-539 = test: Growth inhibition of human SF-539 cells at 10 uM incubated for 48 hrs by sulforhodamine B assay relative to control; in short: as §2
SNB-19 = test: Growth inhibition of human SNB-19 cells at 10 uM incubated for 48 hrs by sulforhodamine B assay relative to control; in short: as §2
SNB-75 = test: Growth inhibition of human SNB-75 cells at 10 uM incubated for 48 hrs by sulforhodamine B assay relative to control; in short: as §2
LOX IMVI = test: Growth inhibition of human LOX IMVI cells at 10 uM incubated for 48 hrs by sulforhodamine B assay relative to control; in short: as §1
M14 = test: Growth inhibition of human M14 cells at 10 uM incubated for 48 hrs by sulforhodamine B assay relative to control; in short: as §1
MDA-MB-435 = test: Growth inhibition of human MDA-MB-435 cells at 10 uM incubated for 48 hrs by sulforhodamine B assay relative to control; in short: as §1
SK-MEL-2 = test: Growth inhibition of human SK-MEL-2 cells at 10 uM incubated for 48 hrs by sulforhodamine B assay relative to control; in short: as §2
SK-MEL-28 = test: Growth inhibition of human SK-MEL-28 cells at 10 uM incubated for 48 hrs by sulforhodamine B assay relative to control; in short: as §2
SK-MEL-5 = test: Growth inhibition of human SK-MEL-5 cells at 10 uM incubated for 48 hrs by sulforhodamine B assay relative to control; in short: as §2
UACC-62 = test: Growth inhibition of human UACC-62 cells at 10 uM incubated for 48 hrs by sulforhodamine B assay relative to control
In short: (§3)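 NCI one-dose screen across a 59-line panel. Cells were grown in RPMI 1640 with 5% FBS and 2 mM L-glutamine, plated and pre-incubated 24 h, then exposed to drug for 48 h at 37 °C, 5% CO2. Adherent cells were fixed with cold TCA (10% final), stained with 0.4% SRB in 1% acetic acid and read at 515 nm. Result is percent growth relative to no-drug control and time-zero cell count.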

IGROV-1 = test: Growth inhibition of human IGROV-1 cells at 10 uM incubated for 48 hrs by sulforhodamine B assay relative to control; in short: as §1
OVCAR-3 = test: Growth inhibition of human OVCAR-3 cells at 10 uM incubated for 48 hrs by sulforhodamine B assay relative to control; in short: as §2
OVCAR-5 = test: Growth inhibition of human OVCAR-5 cells at 10 uM incubated for 48 hrs by sulforhodamine B assay relative to control; in short: as §2
OVCAR-8 = test: Growth inhibition of human OVCAR-8 cells at 10 uM incubated for 48 hrs by sulforhodamine B assay relative to control; in short: as §2
NCI/ADR-RES = test: Growth inhibition of human NCI/ADR-RES cells at 10 uM incubated for 48 hrs by sulforhodamine B assay relative to control; in short: as §2
RXF 393 = test: Growth inhibition of human RXF 393 cells at 10 uM incubated for 48 hrs by sulforhodamine B assay relative to control; in short: as §2
SN12C = test: Growth inhibition of human SN12C cells at 10 uM incubated for 48 hrs by sulforhodamine B assay relative to control; in short: as §2
UO-31 = test: Growth inhibition of human UO-31 cells at 10 uM incubated for 48 hrs by sulforhodamine B assay relative to control; in short: as §3
PC-3 = test: Growth inhibition of human PC-3 cells at 10 uM incubated for 48 hrs by sulforhodamine B assay relative to control; in short: as §2
MCF7 = test: Growth inhibition of human MCF7 cells at 10 uM incubated for 48 hrs by sulforhodamine B assay relative to control; in short: as §1
MDA-MB-231 = test: Growth inhibition of human MDA-MB-231 cells at 10 uM incubated for 48 hrs by sulforhodamine B assay relative to control; in short: as §1
Hs-578T = test: Growth inhibition of human HS-578T cells at 10 uM incubated for 48 hrs by sulforhodamine B assay relative to control; in short: as §1
T47D = test: Growth inhibition of human T47D cells at 10 uM incubated for 48 hrs by sulforhodamine B assay relative to control; in short: as §3
MDA-MB-468 = test: Growth inhibition of human MDA-MB-468 cells at 10 uM incubated for 48 hrs by sulforhodamine B assay relative to control; in short: as §1

SMILES	inhibition of growth at 10 µM (HL-60(TB))	inhibition of growth at 10 µM (K562)	inhibition of growth at 10 µM (SR)	inhibition of growth at 10 µM (EKVX)	inhibition of growth at 10 µM (HOP-62)	inhibition of growth at 10 µM (NCI-H226)	inhibition of growth at 10 µM (NCI-H460)	inhibition of growth at 10 µM (NCI-H522)	inhibition of growth at 10 µM (COLO 205)	inhibition of growth at 10 µM (KM12)	inhibition of growth at 10 µM (SF-268)	inhibition of growth at 10 µM (SF-295)	inhibition of growth at 10 µM (SF-539)	inhibition of growth at 10 µM (SNB-19)	inhibition of growth at 10 µM (SNB-75)	inhibition of growth at 10 µM (LOX IMVI)	inhibition of growth at 10 µM (M14)	inhibition of growth at 10 µM (MDA-MB-435)	inhibition of growth at 10 µM (SK-MEL-2)	inhibition of growth at 10 µM (SK-MEL-28)	also measured
COc1cc2nc(-c3ccc(Cl)cc3)cc(OCCCN3CCC(O)CC3)c2cc1OC	62%	62%	62%	62%	62%	62%	62%	62%	62%	62%	62%	62%	62%	62%	62%	62%	62%	62%	62%	62%	inhibition of growth at 10 µM (SK-MEL-5): 62%; inhibition of growth at 10 µM (UACC-62): 62%; inhibition of growth at 10 µM (IGROV-1): 62%; inhibition of growth at 10 µM (OVCAR-3): 62%; inhibition of growth at 10 µM (OVCAR-5): 62%; inhibition of growth at 10 µM (OVCAR-8): 62%; inhibition of growth at 10 µM (NCI/ADR-RES): 62%; inhibition of growth at 10 µM (RXF 393): 62%; inhibition of growth at 10 µM (SN12C): 62%; inhibition of growth at 10 µM (UO-31): 62%; inhibition of growth at 10 µM (PC-3): 62%; inhibition of growth at 10 µM (MCF7): 62%; inhibition of growth at 10 µM (MDA-MB-231): 62%; inhibition of growth at 10 µM (Hs-578T): 62%; inhibition of growth at 10 µM (T47D): 62%; inhibition of growth at 10 µM (MDA-MB-468): 62%
COc1cc2nc(-c3ccc(C(F)(F)F)cc3)cc(OCCN3CCCCC3)c2cc1OC	13%	13%	13%	13%	13%	13%	13%	13%	13%	13%	13%	13%	13%	13%	13%	13%	13%	13%	13%	13%	inhibition of growth at 10 µM (SK-MEL-5): 13%; inhibition of growth at 10 µM (UACC-62): 13%; inhibition of growth at 10 µM (IGROV-1): 13%; inhibition of growth at 10 µM (OVCAR-3): 13%; inhibition of growth at 10 µM (OVCAR-5): 13%; inhibition of growth at 10 µM (OVCAR-8): 13%; inhibition of growth at 10 µM (NCI/ADR-RES): 13%; inhibition of growth at 10 µM (RXF 393): 13%; inhibition of growth at 10 µM (SN12C): 13%; inhibition of growth at 10 µM (UO-31): 13%; inhibition of growth at 10 µM (PC-3): 13%; inhibition of growth at 10 µM (MCF7): 13%; inhibition of growth at 10 µM (MDA-MB-231): 13%; inhibition of growth at 10 µM (Hs-578T): 13%; inhibition of growth at 10 µM (T47D): 13%; inhibition of growth at 10 µM (MDA-MB-468): 13%
COc1cc2nc(-c3ccc(C(F)(F)F)cc3)cc(OCCN3CCC(O)CC3)c2cc1OC	13%	13%	13%	13%	13%	13%	13%	13%	13%	13%	13%	13%	13%	13%	13%	13%	13%	13%	13%	13%	inhibition of growth at 10 µM (SK-MEL-5): 13%; inhibition of growth at 10 µM (UACC-62): 13%; inhibition of growth at 10 µM (IGROV-1): 13%; inhibition of growth at 10 µM (OVCAR-3): 13%; inhibition of growth at 10 µM (OVCAR-5): 13%; inhibition of growth at 10 µM (OVCAR-8): 13%; inhibition of growth at 10 µM (NCI/ADR-RES): 13%; inhibition of growth at 10 µM (RXF 393): 13%; inhibition of growth at 10 µM (SN12C): 13%; inhibition of growth at 10 µM (UO-31): 13%; inhibition of growth at 10 µM (PC-3): 13%; inhibition of growth at 10 µM (MCF7): 13%; inhibition of growth at 10 µM (MDA-MB-231): 13%; inhibition of growth at 10 µM (Hs-578T): 13%; inhibition of growth at 10 µM (T47D): 13%; inhibition of growth at 10 µM (MDA-MB-468): 13%
COc1cc2nc(-c3ccc(Cl)cc3)cc(OCCN3CCOCC3)c2cc1OC	3%	3%	3%	3%	3%	3%	3%	3%	3%	3%	3%	3%	3%	3%	3%	3%	3%	3%	3%	3%	inhibition of growth at 10 µM (SK-MEL-5): 3%; inhibition of growth at 10 µM (UACC-62): 3%; inhibition of growth at 10 µM (IGROV-1): 3%; inhibition of growth at 10 µM (OVCAR-3): 3%; inhibition of growth at 10 µM (OVCAR-5): 3%; inhibition of growth at 10 µM (OVCAR-8): 3%; inhibition of growth at 10 µM (NCI/ADR-RES): 3%; inhibition of growth at 10 µM (RXF 393): 3%; inhibition of growth at 10 µM (SN12C): 3%; inhibition of growth at 10 µM (UO-31): 3%; inhibition of growth at 10 µM (PC-3): 3%; inhibition of growth at 10 µM (MCF7): 3%; inhibition of growth at 10 µM (MDA-MB-231): 3%; inhibition of growth at 10 µM (Hs-578T): 3%; inhibition of growth at 10 µM (T47D): 3%; inhibition of growth at 10 µM (MDA-MB-468): 3%

Source: ChEMBL document CHEMBL4732237, “Discovery of 4-alkoxy-2-aryl-6,7-dimethoxyquinolines as a new class of topoisomerase I inhibitors endowed with potent in vitro anticancer activity” (2021)
